# Legend:
# Type in all cases: functional
# [1] = test system: Bacteroides ovatus; test: Antibacterial activity against Bacteroides ovatus isolated from patient with diabetic foot infection after 44 to 48 hrs by agar dilution method
# How it was run: (§1)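 CLSI M11-A7 agar dilution: serial twofold drug dilutions made on the test day and added to molten agar. Spots of 10^5 CFU were applied by replicator, with drug-free control plates inoculated before and after each set. Incubation was 44 to 48 h at 37°C in an anaerobic chamber. MIC was the lowest concentration giving no growth or a marked change in growth versus controls.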
# [2] = test system: Anaerococcus tetradius; test: Antibacterial activity against Anaerococcus tetradius isolated from patient with diabetic foot infection assessed as percent resistant isolates after 44 to 48 hrs by agar dilution method
# How it was run: (§2)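 Agar dilution per CLSI M11-A7. Twofold drug dilutions made on the test day and added to molten agar. Replicator-applied inoculum of 10^5 CFU/spot. Drug-free control plates inoculated before and after each drug set. Incubation at 37°C for 44 to 48 h, anaerobic chamber. MIC taken as the lowest concentration giving no growth or a marked change in growth versus controls.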
# [3] = test system: Bacteroides fragilis; test: Antibacterial activity against Bacteroides fragilis isolated from patient with diabetic foot infection assessed as percent resistant isolates after 44 to 48 hrs by agar dilution method; how it was run: as §2
# [4] = test system: Porphyromonas somerae; test: Antibacterial activity against Porphyromonas somerae isolated from patient with diabetic foot infection assessed as percent resistant isolates after 44 to 48 hrs by agar dilution method; how it was run: as §2
# [5] = test system: Anaerococcus prevotii; test: Antibacterial activity against Anaerococcus prevotii isolated from patient with diabetic foot infection assessed as percent resistant isolates after 44 to 48 hrs by agar dilution method; how it was run: as §2
# [6] = test system: Anaerococcus prevotii; test: Antibacterial activity against Anaerococcus prevotii isolated from patient with diabetic foot infection after 44 to 48 hrs by agar dilution method; how it was run: as §1
# [7] = test system: Bacteroides thetaiotaomicron; test: Antibacterial activity against Bacteroides thetaiotaomicron isolated from patient with diabetic foot infection after 44 to 48 hrs by agar dilution method; how it was run: as §1
# [8] = test system: Enterocloster clostridioformis; test: Antibacterial activity against Clostridium clostridioforme isolated from patient with diabetic foot infection after 44 to 48 hrs by agar dilution method; how it was run: as §1
# [9] = test system: [Clostridium] innocuum; test: Antibacterial activity against Clostridium innocuum isolated from patient with diabetic foot infection after 44 to 48 hrs by agar dilution method; how it was run: as §1
# [10] = test system: Finegoldia magna; test: Antibacterial activity against Finegoldia magna isolated from patient with diabetic foot infection after 44 to 48 hrs by agar dilution method; how it was run: as §1
# [11] = test system: Clostridium malenominatum; test: Antibacterial activity against Clostridium malenominatum isolated from patient with diabetic foot infection after 44 to 48 hrs by agar dilution method; how it was run: as §1
# [12] = test system: Bacteroides uniformis; test: Antibacterial activity against Bacteroides uniformis isolated from patient with diabetic foot infection after 44 to 48 hrs by agar dilution method; how it was run: as §1
# [13] = test system: Peptostreptococcus anaerobius; test: Antibacterial activity against Peptostreptococcus anaerobius isolated from patient with diabetic foot infection after 44 to 48 hrs by agar dilution method; how it was run: as §1
# [14] = test system: Parabacteroides distasonis; test: Antibacterial activity against Parabacteroides distasonis isolated from patient with diabetic foot infection after 44 to 48 hrs by agar dilution method; how it was run: as §1
# [15] = test system: Cutibacterium acnes; test: Antibacterial activity against Propionibacterium acnes isolated from patient with diabetic foot infection after 44 to 48 hrs by agar dilution method; how it was run: as §1
# [16] = test system: Peptostreptococcus anaerobius; test: Antibacterial activity against Peptostreptococcus anaerobius isolated from patient with diabetic foot infection assessed as percent resistant isolates after 44 to 48 hrs by agar dilution method; how it was run: as §2
# [17] = test system: Peptoniphilus asaccharolyticus; test: Antibacterial activity against Peptoniphilus asaccharolyticus isolated from patient with diabetic foot infection assessed as percent resistant isolates after 44 to 48 hrs by agar dilution method; how it was run: as §2
# [18] = test system: [Clostridium] innocuum; test: Antibacterial activity against Clostridium innocuum isolated from patient with diabetic foot infection assessed as percent resistant isolates after 44 to 48 hrs by agar dilution method; how it was run: as §2
# [19] = test system: Phocaeicola vulgatus; test: Antibacterial activity against Bacteroides vulgatus isolated from patient with diabetic foot infection after 44 to 48 hrs by agar dilution method; how it was run: as §1
# [20] = test system: Clostridium cadaveris; test: Antibacterial activity against Clostridium cadaveris isolated from patient with diabetic foot infection after 44 to 48 hrs by agar dilution method; how it was run: as §1
# [21] = test system: Bacteroides thetaiotaomicron; test: Antibacterial activity against Bacteroides thetaiotaomicron isolated from patient with diabetic foot infection assessed as percent resistant isolates after 44 to 48 hrs by agar dilution method; how it was run: as §2
# [22] = test system: Enterocloster clostridioformis; test: Antibacterial activity against Clostridium clostridioforme isolated from patient with diabetic foot infection assessed as percent resistant isolates after 44 to 48 hrs by agar dilution method; how it was run: as §2
# [23] = test system: Finegoldia magna; test: Antibacterial activity against Finegoldia magna isolated from patient with diabetic foot infection assessed as percent resistant isolates after 44 to 48 hrs by agar dilution method; how it was run: as §2
# [24] = test system: Prevotella bivia; test: Antibacterial activity against Prevotella bivia isolated from patient with diabetic foot infection assessed as percent resistant isolates after 44 to 48 hrs by agar dilution method; how it was run: as §2
# [25] = test system: Bacteroides ovatus; test: Antibacterial activity against Bacteroides ovatus isolated from patient with diabetic foot infection assessed as percent resistant isolates after 44 to 48 hrs by agar dilution method; how it was run: as §2
# [26] = test system: Bacteroides fragilis; test: Antibacterial activity against Bacteroides fragilis isolated from patient with diabetic foot infection after 44 to 48 hrs by agar dilution method; how it was run: as §1
# [27] = test system: Phocaeicola vulgatus; test: Antibacterial activity against Bacteroides vulgatus isolated from patient with diabetic foot infection assessed as percent resistant isolates after 44 to 48 hrs by agar dilution method; how it was run: as §2
# [28] = test system: Clostridium malenominatum; test: Antibacterial activity against Clostridium malenominatum isolated from patient with diabetic foot infection assessed as percent resistant isolates after 44 to 48 hrs by agar dilution method; how it was run: as §2
# [29] = test system: Parvimonas micra; test: Antibacterial activity against Peptostreptococcus micros isolated from patient with diabetic foot infection after 44 to 48 hrs by agar dilution method; how it was run: as §1
# [30] = test system: Parvimonas micra; test: Antibacterial activity against Peptostreptococcus micros isolated from patient with diabetic foot infection assessed as percent resistant isolates after 44 to 48 hrs by agar dilution method; how it was run: as §2
# [31] = test system: Anaerococcus tetradius; test: Antibacterial activity against Anaerococcus tetradius isolated from patient with diabetic foot infection after 44 to 48 hrs by agar dilution method; how it was run: as §1
# [32] = test system: Bacteroides uniformis; test: Antibacterial activity against Bacteroides uniformis isolated from patient with diabetic foot infection assessed as percent resistant isolates after 44 to 48 hrs by agar dilution method; how it was run: as §2
# [33] = test system: Porphyromonas asaccharolytica; test: Antibacterial activity against Porphyromonas asaccharolyticus isolated from patient with diabetic foot infection after 44 to 48 hrs by agar dilution method; how it was run: as §1
# [34] = test system: Porphyromonas asaccharolytica; test: Antibacterial activity against Porphyromonas asaccharolyticus isolated from patient with diabetic foot infection assessed as percent resistant isolates after 44 to 48 hrs by agar dilution method; how it was run: as §2
# [35] = test system: Clostridium perfringens; test: Antibacterial activity against Clostridium perfringens isolated from patient with diabetic foot infection after 44 to 48 hrs by agar dilution method; how it was run: as §2
# [36] = test system: Parabacteroides merdae; test: Antibacterial activity against Parabacteroides merdae isolated from patient with diabetic foot infection after 44 to 48 hrs by agar dilution method; how it was run: as §1
# [37] = test system: Porphyromonas somerae; test: Antibacterial activity against Porphyromonas somerae isolated from patient with diabetic foot infection after 44 to 48 hrs by agar dilution method; how it was run: as §1
compound,measurement,setting,value
C[C@@H](O)[C@H]1C(=O)N2C(C(=O)O)=C(S[C@@H]3CN[C@H](C(=O)Nc4cccc(C(=O)O)c4)C3)[C@H](C)[C@H]12 [ERTAPENEM],MIC50,[1],1 µg/mL
same,MIC90,[1],2 µg/mL
same,Activity,[2],0%
same,Activity,[3],0%
same,Activity,[4],0%
same,Activity,[5],0%
same,MIC50,[6],0.125 µg/mL
same,MIC90,[6],0.25 µg/mL
same,MIC50,[7],1 µg/mL
same,MIC90,[7],2 µg/mL
same,MIC50,[8],0.25 µg/mL
same,MIC90,[8],2 µg/mL
same,MIC50,[9],0.25 µg/mL
same,MIC90,[9],2 µg/mL
same,MIC50,[10],0.06 µg/mL
same,MIC90,[10],0.125 µg/mL
same,MIC50,[11],0.25 µg/mL
same,MIC90,[11],2 µg/mL
same,MIC50,[12],1 µg/mL
same,MIC90,[12],2 µg/mL
same,MIC50,[13],0.25 µg/mL
same,MIC90,[13],0.5 µg/mL
same,MIC50,[14],1 µg/mL
same,MIC90,[14],2 µg/mL
same,MIC50,[15],0.125 µg/mL
same,MIC90,[15],0.25 µg/mL
same,Activity,[16],0%
same,Activity,[17],0%
same,Activity,[18],0%
same,MIC50,[19],1 µg/mL
same,MIC90,[19],2 µg/mL
same,MIC50,[20],0.25 µg/mL
same,MIC90,[20],2 µg/mL
same,Activity,[21],0%
same,Activity,[22],0%
same,Activity,[23],0%
same,Activity,[24],0%
same,Activity,[25],0%
same,MIC50,[26],0.25 µg/mL
same,MIC90,[26],1 µg/mL
same,Activity,[27],0%
same,Activity,[28],0%
same,MIC50,[29],0.25 µg/mL
same,MIC90,[29],0.5 µg/mL
same,Activity,[30],0%
same,MIC50,[31],0.125 µg/mL
same,MIC90,[31],0.25 µg/mL
same,Activity,[32],0%
same,MIC50,[33],≤ 0.015 µg/mL
same,MIC90,[33],0.06 µg/mL
same,Activity,[34],0%
same,MIC50,[35],0.06 µg/mL
same,MIC90,[35],0.125 µg/mL
same,MIC50,[36],1 µg/mL
same,MIC90,[36],2 µg/mL
same,MIC50,[37],≤ 0.015 µg/mL
same,MIC90,[37],0.06 µg/mL
C[C@@H](O)[C@H]1C(=O)N2C(C(=O)O)=C(SCCNC=N)C[C@H]12 [IMIPENEM ANHYDROUS],MIC50,[1],0.5 µg/mL
same,MIC90,[1],1 µg/mL
same,Activity,[2],0%
same,Activity,[3],0%
same,Activity,[4],0%
same,Activity,[5],0%
same,MIC50,[6],≤ 0.015 µg/mL
same,MIC90,[6],0.03 µg/mL
same,MIC50,[7],0.5 µg/mL
same,MIC90,[7],1 µg/mL
same,MIC50,[8],0.25 µg/mL
same,MIC90,[8],2 µg/mL
same,MIC50,[9],0.25 µg/mL
same,MIC90,[9],2 µg/mL
same,MIC50,[10],0.03 µg/mL
same,MIC90,[10],0.06 µg/mL
same,MIC50,[11],0.25 µg/mL
same,MIC90,[11],2 µg/mL
same,MIC50,[12],0.5 µg/mL
same,MIC90,[12],1 µg/mL
same,MIC50,[13],0.03 µg/mL
same,MIC90,[13],0.06 µg/mL
same,MIC50,[14],0.5 µg/mL
same,MIC90,[14],1 µg/mL
same,MIC50,[15],≤ 0.015 µg/mL
same,MIC90,[15],≤ 0.015 µg/mL
same,Activity,[16],0%
same,Activity,[17],0%
same,Activity,[18],0%
same,MIC50,[19],0.5 µg/mL
same,MIC90,[19],1 µg/mL
same,MIC50,[20],0.25 µg/mL
same,MIC90,[20],2 µg/mL
same,Activity,[21],0%
same,Activity,[22],0%
same,Activity,[23],0%
same,Activity,[24],0%
same,Activity,[25],0%
same,MIC50,[26],0.125 µg/mL
same,MIC90,[26],0.125 µg/mL
same,Activity,[27],0%
same,Activity,[28],0%
same,MIC50,[29],0.03 µg/mL
same,MIC90,[29],0.06 µg/mL
same,Activity,[30],0%
same,MIC50,[31],≤ 0.015 µg/mL
same,MIC90,[31],0.03 µg/mL
same,Activity,[32],0%
same,MIC50,[33],< 0.015 µg/mL
same,MIC90,[33],≤ 0.015 µg/mL
same,Activity,[34],0%
same,MIC50,[35],0.06 µg/mL
same,MIC90,[35],0.125 µg/mL
same,MIC50,[36],0.5 µg/mL
same,MIC90,[36],1 µg/mL
same,MIC50,[37],< 0.015 µg/mL
same,MIC90,[37],≤ 0.015 µg/mL

# — ChEMBL document CHEMBL1153560, “In vitro activities of doripenem and six comparator drugs against 423 aerobic and anaerobic bacterial isolates from infected diabetic foot wounds” (2008)
